Reference: ChEMBL document CHEMBL3997800, “Discovery of Multitarget Agents Active as Broad-Spectrum Antivirals and Correctors of Cystic Fibrosis Transmembrane Conductance Regulator for Associated Pulmonary Diseases” (J Med Chem, 2017)

What was measured:
[1] = Cytotoxicity against human RD cells assessed as change in cell morphology by microscopic method; format: cell-based
Summary of the method: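 Uninfected, compound-treated RD cells were inspected by microscope. CC50 was taken from microscopically detectable alteration of cell morphology.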

[2] = tested on: Enterovirus A71; assay: Antiviral activity against Enterovirus 71 infected in RD cells assessed as reduction in virus-induced cytopathic effect incubated for 2 to 3 days; format: functional, cell-based; settings: Enterovirus A, RD; read-out: EC50
Summary of the method: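 RD cells seeded at 20 000/well in MEM with 2% FCS and infected with EV71. Three 8-step 1:5 dilution series from 100 μM. Incubated 2-3 days until maximal CPE, then scored for CPE reduction. EC50 is the median of three dose-response curves.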

[3] = biological target: CDK2/Cyclin A2 (Homo sapiens) (UniProt P24941+P20248); assay: Inhibition of full-length recombinant human N-terminal GST-tagged CDK2/cyclin A2 expressed in baculovirus infected sf9 cells assessed as residual activity at 100 uM using histone H1 as substrate by ADP-Glo bioluminescence assay relative to control relative to control
Summary of the method: (§1)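 Kinase reactions followed manufacturer's instructions with 10-50 ng enzyme, in 10 µL for 10 min at 30 °C; NP-40 or BSA added for some kinases. Compound at 100 µM. Residual activity is the mean of two independent replicates.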

[4] = Inhibition of full length recombinant His6-tagged PI4K3beta (unknown origin) expressed in Sf9 insect cells using PI : PS as substrate in presence of [gamma-33P]-ATP by scintillation counting method; parameters: species or system Homo sapiens; settings: read-out: IC50
[5] = tested on: Poliovirus 1; assay: Antiviral activity against Poliovirus 1 after 2 to 3 days by cell based MTS assay; format: functional; settings: Enterovirus C
Summary of the method: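 Vero cells seeded at 20 000/well in MEM with 2% FCS. Three 8-step 1:5 dilution series from 100 μM, then virus, then cells; 2–3 days until maximal CPE. Read-out: 5% MTS for 1.5 h at 37°C, absorbance at 498 nm, expressed as % of untreated controls. EC50 taken as the median of 3 dose-response curves.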

[6] = biological target: Serine/threonine-protein kinase pim-1 (Homo sapiens) (UniProt P11309); assay: Inhibition of recombinant human N-terminal GST-tagged pim1 expressed in baculovirus infected sf9 cells assessed as residual activity using KRRRLASLR as substrate at 100 uM by ADP-Glo bioluminescence assay relative to control relative to control; summary of the method: as §1
Sequence of Serine/threonine-protein kinase pim-1 (Homo sapiens) (P11309 whole entry, looked up): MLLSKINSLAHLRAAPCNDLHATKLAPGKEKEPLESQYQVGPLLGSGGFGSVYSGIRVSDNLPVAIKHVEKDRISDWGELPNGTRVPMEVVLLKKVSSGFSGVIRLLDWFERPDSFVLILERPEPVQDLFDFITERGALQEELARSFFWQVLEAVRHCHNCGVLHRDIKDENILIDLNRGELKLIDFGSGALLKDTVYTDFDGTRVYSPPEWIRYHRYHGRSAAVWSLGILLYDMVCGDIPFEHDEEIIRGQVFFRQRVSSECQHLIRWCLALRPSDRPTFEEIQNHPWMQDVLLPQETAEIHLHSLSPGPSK

[7] = tested on: Enterovirus A71; assay: Antiviral activity against Enterovirus 71 TW/96016/08 clinical isolates incubated for 2 to 3 days; format: functional; settings: Enterovirus A
[8] = Selectivity index, ratio of CC50 for human RD cells to EC50 for Enterovirus 71; format: toxicity; settings: read-out: Ratio CC50/EC50
Summary of the method: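 SI is CC50/EC50. CC50 is from the MTS assay on uninfected RD cells and EC50 from the EV71 CPE-reduction assay, both medians of three dose-response curves run in parallel.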

## CC(=O)c1cccc(Nc2nc(-c3sc(NC(=O)OC(C)(C)C)nc3C)cs2)c1
[1]
  CC50: 101 µM
[2]
  EC50: 1.42 µM
[3]
  Activity: 62%
[4]
  IC50: 4.67 µM
[5]
  EC50: 13.3 µM
[6]
  Activity: 70%
[7]
  EC50: 21 µM
[8]
  selectivity ratio: 29.7
